The test system of one data set is Leishmania panamensis. Put plainly: Antimicrobial activity against Leishmania panamensis M/HOM//87/UA140 transfected with p6.5-egfp after 72 hrs by MTT assay. The data set is classed as functional, organism-based. The following applies: M/HOM//87/UA140, 72 h. An outline of the steps: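 Axenic amastigotes of L. panamensis M/HOM//87/UA140 epirGFP strain (1 × 10^6 parasites/mL) incubated at 32 °C in Schneider's Drosophila medium pH 5.2 with 20% heat-inactivated FCS. Six concentrations, 3.1-100 µg/mL, from DMSO solutions, 72 h. MTT then added for 4 h, stopped with 2-propanol/SDS, OD 570 nm. DMSO-treated and untreated parasites as controls, amphotericin B as reference. Two independent experiments in triplicate, EC50 by Probit analysis.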

The nature of data set [1]: Selectivity index, ratio of CC50 for human U937 cells to EC50 for Leishmania panamensis M/HOM//87/UA140. The data set is classed as toxicity, cell-based, U-937. The conditions noted are these: read-out: Selectivity Index.
Data set [2] can be described thus: Cytotoxicity against human U937 cells. The data set is classed as cell-based, U-937.

Converted amounts (≈) assume the structure as drawn.

The molecule `C=C(C)[C@H]1O[C@@H]1c1c(OC[C@H]2OC2(C)C)ccc2ccc(=O)oc12` (relative stereo) displayed an EC50 in the data set on Leishmania panamensis of 10 µg/mL (≈ 30.5 µM). Further, in data set [1], the selectivity ratio is 1. In data set [2], this molecule returned a half-maximal cytotoxic concentration (CC50) of 9.7 µg/mL (≈ 29.5 µM).

For the molecule `COc1ccc2ccc(=O)oc2c1-c1cocc1C`, the EC50 with Leishmania panamensis came to 10 µg/mL (≈ 39 µM). In addition, the selectivity ratio in data set [1] was 3. Besides, the CC50 in data set [2] turned out to be 33 µg/mL (≈ 129 µM).

On to `COc1ccc2ccc(=O)oc2c1C(C=O)=C(C)C` [MURRALONGIN], for which the concentration for a half-maximal effect (EC50) in the data set on Leishmania panamensis is above 100 µg/mL. Moreover, the cytotoxic concentration (CC50) in data set [2] stood at 121 µg/mL (≈ 470 µM).

As for `C=C(C)[C@H]1O[C@@H]1c1c(OC)ccc2ccc(=O)oc12` [PHEBALOSIN], the selectivity ratio in data set [1] is 1.5. The same molecule gave a CC50 in data set [2] of 20.7 µg/mL (≈ 80.1 µM).

The record behind these values is ChEMBL document CHEMBL1157796, “Coumarins from Galipea panamensis and Their Activity against Leishmania panamensis” (J Nat Prod, 2010).
